Measured values published in ChEMBL document CHEMBL4130487, “A pentanoic acid derivative targeting matrix metalloproteinase-2 (MMP-2) induces apoptosis in a chronic myeloid leukemia cell line” (Eur J Med Chem, 2017).

Columns and labels:
K562 = test: Cytotoxicity against human K562 cells assessed as reduction in cell viability after 48 hrs by MTT assay; type: functional, cell-based; settings: K562, 48 h
Outline: (§1)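 A549, MDA-MB-231, K562, U937 and PBMC (PBMC from healthy donors) seeded at 1×10^3 cells/well and left 24 h, then exposed to compounds for 48 h at 37 °C, 5% CO2. Adherent lines were grown in DMEM, the others in RPMI-1640 with 10% heat-inactivated FBS. MTT read-out; viability expressed as % of untreated control. IC50 taken as the concentration giving 50% viability loss.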

[1] = target: Matrix metalloproteinase-14 (Homo sapiens, UniProt P50281); test: Inhibition of recombinant human MMP14 (Tyr112 to Arg298 residues) expressed in Escherichia coli using Ac-Pro-Leu-Gly-S-Leu-Leu-Gly-OEt as substrate after 1 hr measured at 1 min time interval for 30 mins by microplate photometric method
Outline: (§2)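 Commercial MMP kits; compound preincubated with enzyme before chromogenic substrate was added. Reactions at 37 °C for 1 h, with at least six inhibitor concentrations in triplicate. Absorbance at 410 nm read every 1 min for 30 min. NNGH used as reference inhibitor. IC50 taken from semi-logarithmic dose-response plots.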

[2] = target: Macrophage metalloelastase (Homo sapiens, UniProt P39900); test: Inhibition of recombinant human MMP12 (Phe99 to Leu271 residues) expressed in Escherichia coli using Ac-Pro-Leu-Gly-S-Leu-Leu-Gly-OEt as substrate after 1 hr measured at 1 min time interval for 30 mins by microplate photometric method; outline: as §2
Neutrophil collagenase = Neutrophil collagenase (Homo sapiens, UniProt P22894); test: Inhibition of recombinant human MMP8 (Phe99 to Gln269 residues) expressed in Escherichia coli using Ac-Pro-Leu-Gly-S-Leu-Leu-Gly-OEt as substrate after 1 hr measured at 1 min time interval for 30 mins by microplate photometric method; outline: as §2
[3] = target: 72 kDa type IV collagenase (Homo sapiens, UniProt P08253); test: Inhibition of recombinant human MMP2 (Tyr110 to Asp452 residues) using Ac-Pro-Leu-Gly-S-Leu-Leu-Gly-OEt as substrate after 1 hr measured at 1 min time interval for 30 mins by microplate photometric method; outline: as §2
[4] = target: Matrix metalloproteinase-9 (Homo sapiens, UniProt P14780); test: Inhibition of recombinant human MMP9 (Phe107 to Pro449 residues) expressed in Escherichia coli using Ac-Pro-Leu-Gly-S-Leu-Leu-Gly-OEt as substrate after 1 hr measured at 1 min time interval for 30 mins by microplate photometric method; outline: as §2
PBMC = test: Cytotoxicity against human PBMC assessed as reduction in cell viability after 48 hrs by MTT assay; type: cell-based; outline: as §1
U-937 = test: Cytotoxicity against human U937 cells assessed as reduction in cell viability after 48 hrs by MTT assay; type: functional, cell-based; settings: U-937, 48 h; outline: as §1
MDA-MB-231 = test: Cytotoxicity against human MDA-MB-231 cells assessed as reduction in cell viability after 48 hrs by MTT assay; type: functional, cell-based; settings: MDA-MB-231, 48 h; outline: as §1
[5] = target: MMP-2/MMP-9 (Homo sapiens) (UniProt P08253+P14780); test: Selectivity ratio of IC50 for recombinant human MMP9 (Phe107 to Pro449 residues) expressed in Escherichia coli to IC50 for recombinant human MMP2 (Tyr110 to Asp452 residues)
Interstitial collagenase = target: T1, Interstitial collagenase (Homo sapiens, UniProt P03956); test: Inhibition of recombinant human MMP1 (Phe100 to Gln268 residues) using Ac-Pro-Leu-Gly-S-Leu-Leu-Gly-OEt as substrate after 1 hr measured at 1 min time interval for 30 mins by microplate photometric method; outline: as §2
T1 sequence (P03956 whole entry): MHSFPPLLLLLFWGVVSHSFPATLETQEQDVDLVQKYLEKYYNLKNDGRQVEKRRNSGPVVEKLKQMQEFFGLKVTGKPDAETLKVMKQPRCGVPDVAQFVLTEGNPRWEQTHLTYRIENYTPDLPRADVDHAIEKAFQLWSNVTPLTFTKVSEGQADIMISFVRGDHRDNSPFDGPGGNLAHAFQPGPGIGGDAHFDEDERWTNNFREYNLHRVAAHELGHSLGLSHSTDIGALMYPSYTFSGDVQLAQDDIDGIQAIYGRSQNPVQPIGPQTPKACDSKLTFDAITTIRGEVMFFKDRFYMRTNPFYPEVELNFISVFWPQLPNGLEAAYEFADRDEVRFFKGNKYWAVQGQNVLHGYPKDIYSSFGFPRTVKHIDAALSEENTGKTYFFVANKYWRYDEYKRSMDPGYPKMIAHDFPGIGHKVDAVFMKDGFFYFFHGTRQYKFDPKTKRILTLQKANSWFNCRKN

A549 = test: Cytotoxicity against human A549 cells assessed as reduction in cell viability after 48 hrs by MTT assay; type: functional, cell-based; settings: A549, 48 h; outline: as §1

Sequence of Matrix metalloproteinase-9 (P14780 whole entry): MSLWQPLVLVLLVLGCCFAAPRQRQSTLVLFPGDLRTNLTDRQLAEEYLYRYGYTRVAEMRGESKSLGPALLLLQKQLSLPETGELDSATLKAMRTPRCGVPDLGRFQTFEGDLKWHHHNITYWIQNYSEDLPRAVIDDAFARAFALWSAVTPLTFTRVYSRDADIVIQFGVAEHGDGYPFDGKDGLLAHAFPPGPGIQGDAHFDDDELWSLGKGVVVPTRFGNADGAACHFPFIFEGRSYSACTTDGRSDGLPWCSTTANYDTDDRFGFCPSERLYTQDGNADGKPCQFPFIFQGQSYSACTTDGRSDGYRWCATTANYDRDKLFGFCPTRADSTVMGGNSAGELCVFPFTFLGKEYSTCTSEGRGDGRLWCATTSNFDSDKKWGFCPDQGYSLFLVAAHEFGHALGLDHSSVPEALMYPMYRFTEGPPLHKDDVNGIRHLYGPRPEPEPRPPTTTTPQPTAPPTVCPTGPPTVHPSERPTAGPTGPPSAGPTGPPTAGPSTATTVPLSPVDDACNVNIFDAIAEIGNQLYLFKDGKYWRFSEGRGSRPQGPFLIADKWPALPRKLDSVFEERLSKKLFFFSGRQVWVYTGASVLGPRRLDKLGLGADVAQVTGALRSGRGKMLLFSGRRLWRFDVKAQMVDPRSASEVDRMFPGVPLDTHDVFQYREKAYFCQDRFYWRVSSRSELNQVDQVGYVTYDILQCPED
Sequence of 72 kDa type IV collagenase (P08253 whole entry): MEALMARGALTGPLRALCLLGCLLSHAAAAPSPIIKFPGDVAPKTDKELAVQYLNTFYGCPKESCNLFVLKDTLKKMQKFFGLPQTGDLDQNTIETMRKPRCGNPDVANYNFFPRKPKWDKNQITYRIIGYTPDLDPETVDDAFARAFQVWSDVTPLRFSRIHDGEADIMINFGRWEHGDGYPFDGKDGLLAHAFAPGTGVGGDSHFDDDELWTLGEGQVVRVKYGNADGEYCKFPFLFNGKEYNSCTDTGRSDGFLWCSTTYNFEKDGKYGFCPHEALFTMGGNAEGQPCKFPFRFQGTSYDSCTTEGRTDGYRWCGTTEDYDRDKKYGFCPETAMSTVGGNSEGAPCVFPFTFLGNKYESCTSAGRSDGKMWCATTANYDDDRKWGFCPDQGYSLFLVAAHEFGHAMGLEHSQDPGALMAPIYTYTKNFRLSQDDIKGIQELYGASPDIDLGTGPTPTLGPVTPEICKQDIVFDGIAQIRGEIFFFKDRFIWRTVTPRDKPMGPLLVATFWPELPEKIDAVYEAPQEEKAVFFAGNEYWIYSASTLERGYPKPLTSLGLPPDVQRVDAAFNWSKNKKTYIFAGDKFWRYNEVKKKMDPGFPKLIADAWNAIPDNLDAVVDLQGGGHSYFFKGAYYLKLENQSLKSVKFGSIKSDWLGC
Sequence of Neutrophil collagenase (P22894 whole entry): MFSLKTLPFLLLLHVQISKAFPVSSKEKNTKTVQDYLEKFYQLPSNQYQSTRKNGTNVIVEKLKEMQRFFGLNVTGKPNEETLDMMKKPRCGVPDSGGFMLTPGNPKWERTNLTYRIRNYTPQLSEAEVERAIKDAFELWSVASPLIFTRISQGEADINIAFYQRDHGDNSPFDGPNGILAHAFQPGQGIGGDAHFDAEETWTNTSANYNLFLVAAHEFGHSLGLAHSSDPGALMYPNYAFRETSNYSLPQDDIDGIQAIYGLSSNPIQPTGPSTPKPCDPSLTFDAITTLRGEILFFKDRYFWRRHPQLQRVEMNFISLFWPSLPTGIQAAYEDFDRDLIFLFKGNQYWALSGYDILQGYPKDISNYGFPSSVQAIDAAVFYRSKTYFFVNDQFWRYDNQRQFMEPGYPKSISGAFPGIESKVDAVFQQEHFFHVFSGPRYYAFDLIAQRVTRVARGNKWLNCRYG
Sequence of Macrophage metalloelastase (P39900 whole entry): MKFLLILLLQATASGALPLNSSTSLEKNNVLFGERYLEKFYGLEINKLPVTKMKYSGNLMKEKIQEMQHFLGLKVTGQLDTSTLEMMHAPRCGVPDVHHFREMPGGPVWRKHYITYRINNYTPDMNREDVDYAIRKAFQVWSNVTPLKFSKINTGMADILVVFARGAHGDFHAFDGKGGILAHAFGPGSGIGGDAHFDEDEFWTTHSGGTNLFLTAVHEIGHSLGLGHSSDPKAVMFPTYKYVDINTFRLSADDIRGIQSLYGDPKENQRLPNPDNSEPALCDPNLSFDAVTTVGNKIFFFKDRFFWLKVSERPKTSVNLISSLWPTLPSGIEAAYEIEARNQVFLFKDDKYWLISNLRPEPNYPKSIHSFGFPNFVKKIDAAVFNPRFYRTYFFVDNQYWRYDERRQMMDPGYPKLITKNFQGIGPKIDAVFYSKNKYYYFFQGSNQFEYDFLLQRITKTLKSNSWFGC

Row | IC50 [1] [µM] | IC50 [2] [µM] | IC50 (Neutrophil collagenase) [µM] | IC50 [3] [µM] | IC50 [4] [µM] | Ratio IC50 [5] | IC50 (Interstitial collagenase) [µM] | Compound | IC50 (K562) [µM] | IC50 (PBMC) [µM] | IC50 (U-937) [µM] | IC50 (MDA-MB-231) [µM] | IC50 (A549) [µM]
1 | 76.3 | 100 | 199 | 1.65 | 7 | 4.24 | > 500 | NC(=O)CC[C@H](NS(=O)(=O)c1ccc([N+](=O)[O-])cc1)C(=O)O | > 500 | > 1000 | > 500 | > 500 | > 500
2 | 87.1 | 109 | 298 | 5.34 | 4.8 |  | > 500 | CCNC(=O)CC[C@H](NS(=O)(=O)c1ccc([N+](=O)[O-])cc1)C(=O)O | > 500 | > 1000 | 89.4 | > 500 | 221
3 | > 500 | > 500 | 401 | 2.85 | 7.5 | 2.63 | > 500 | CNC(=O)CC[C@H](NS(=O)(=O)c1ccc([N+](=O)[O-])cc1)C(=O)O | > 500 | > 1000 | > 500 | > 500 | > 500

More lines, now with the values behind:

Row | Compound | IC50 [1] [µM] | IC50 [2] [µM] | IC50 (Neutrophil collagenase) [µM] | IC50 [3] [µM] | IC50 [4] [µM] | Ratio IC50 [5] | IC50 (Interstitial collagenase) [µM] | IC50 (K562) [µM] | IC50 (PBMC) [µM] | IC50 (U-937) [µM] | IC50 (MDA-MB-231) [µM] | IC50 (A549) [µM]
4 | CCCCNC(=O)CC[C@H](NS(=O)(=O)c1ccc([N+](=O)[O-])cc1)C(=O)O | 111 | 198 | 346 | 4.07 | 6.36 |  | > 500 | 19.7 | > 1000 | 94 | > 500 | 276
5 | CC(C)NC(=O)CC[C@H](NS(=O)(=O)c1ccc([N+](=O)[O-])cc1)C(=O)O | 301 | 493 | > 500 | 2.12 | 5.97 | 2.82 | > 500 | 19.8 | > 1000 | 95.1 | > 500 | > 500
6 | O=C(CC[C@H](NS(=O)(=O)c1ccc([N+](=O)[O-])cc1)C(=O)O)NCc1ccccc1 | 109 | 95.2 | 173 | 0.21 | 6.37 | > 25 | > 500 | 23.4 | > 1000 | 102 | 175 | 343
7 | CC(C)CNC(=O)CC[C@H](NS(=O)(=O)c1ccc([N+](=O)[O-])cc1)C(=O)O | 309 | > 500 | 483 | 8.52 | 5.14 |  | > 500 | 42.5 | > 1000 | 93.8 | > 500 | > 500
